ChEMBL document CHEMBL4043307, “Toward β-Secretase-1 Inhibitors with Improved Isoform Selectivity” (J Med Chem, 2018)
One block for each compound: values may come before it. Active and inactive are the calls of the source. The calls are words filed in the database; no cut-off is given here.

Tests used:
[1] = Intrinsic clearance in rat hepatocytes assessed per million cells at 1 uM after 120 mins by LC-MS/MS method; format: ADME, cell-based, Hepatocyte; settings: 2 h
[2] = Apparent permeability across MDCK cells expressing MDR1 after 2 hrs by LC-MS/MS method; format: ADME, cell-based, Canis lupus familiaris; settings: dog
[3] = test system: Liver; assay: Intrinsic clearance in human liver microsomes at 1 uM after 30 mins by LC-MS/MS method; format: ADME, microsome; settings: 0.5 h
[4] = Unbound brain-to-plasma concentration ratio in CD rat at 1 mg/kg, po as cassette dose after 2 hrs by LC-MS/MS method; format: ADME, organism-based; settings: brain and plasma, read-out: K(p,uu,brain)
[5] = Unbound brain-to-plasma concentration ratio in CD rat at 5 mg/kg, po as cassette dose after 2 hrs by LC-MS/MS method; format: ADME, organism-based; settings: brain and plasma, read-out: K(p,uu,brain)
[6] = target: T1, Beta-secretase 1 (Homo sapiens, UniProt P56817); assay: Inhibition of human BACE1 (1 to 460 residues) fused with Fc domain of IgG1 expressed in HEK293 cells preincubated for 10 mins followed by substrate addition measured after 17 mins by TR-FRET assay; format: cell-based
T1 sequence (P56817 whole entry, the tested form may be a part): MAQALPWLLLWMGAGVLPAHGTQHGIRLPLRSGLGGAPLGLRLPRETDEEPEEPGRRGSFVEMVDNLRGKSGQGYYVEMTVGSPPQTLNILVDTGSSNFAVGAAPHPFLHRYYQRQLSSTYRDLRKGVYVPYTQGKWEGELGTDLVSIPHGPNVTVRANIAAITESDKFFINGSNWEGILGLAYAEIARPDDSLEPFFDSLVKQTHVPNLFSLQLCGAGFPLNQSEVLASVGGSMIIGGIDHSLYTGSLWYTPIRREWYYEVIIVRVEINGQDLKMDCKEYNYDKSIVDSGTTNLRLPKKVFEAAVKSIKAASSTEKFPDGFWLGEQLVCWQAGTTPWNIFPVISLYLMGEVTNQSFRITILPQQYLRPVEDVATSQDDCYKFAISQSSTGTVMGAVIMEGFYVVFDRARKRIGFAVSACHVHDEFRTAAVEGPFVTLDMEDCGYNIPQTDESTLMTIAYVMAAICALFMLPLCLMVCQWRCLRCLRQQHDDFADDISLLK
In short: (§1)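 Biochemical protease assays on the human BACE1 or BACE2 enzyme. Both assays use the same fluorescently labelled peptide substrate, designed to span the BACE cleavage site of APP.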

[7] = target: T1, Beta-secretase 1; assay: Inhibition of BACE1 in human SH-SY5Y cells assessed as decrease in sAPP-beta release after 16 to 17 hrs; format: cell-based
[8] = test system: Mus musculus; assay: Reduction of amyloid beta-42 levels in C57BL/6 mouse brain at 50 mg/kg, po after 1.5 to 16 hrs by immunoassay relative to vehicle-treated control; format: functional, organism-based; settings: tested as the 2H-labelled form
In short: (§2)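 PK/PD study in C57BL/6 mice given 50 mg/kg orally. Brain Aβ40 and Aβ42 and plasma Aβ40 levels were followed over time alongside free brain and plasma exposure, and compared with vehicle-treated controls.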

[9] = target: Cathepsin D (Homo sapiens) (UniProt P07339); assay: Inhibition of human cathepsin D up to 100 uM using MOCAc-Gly-Lys-Pro-Ile-Leu-Phe-Phe-Arg-Leu-Lys(Dnp)-D-Arg-NH2 as substrate after 10 mins by spectrophotometric method; settings: tested as the 2H-labelled form
Cathepsin D (Homo sapiens), sequence (P07339 65-162 limits assumed): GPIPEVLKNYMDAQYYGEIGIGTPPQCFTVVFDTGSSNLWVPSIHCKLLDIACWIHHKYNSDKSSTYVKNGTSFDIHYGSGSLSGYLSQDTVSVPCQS
Cathepsin D (Homo sapiens), sequence (P07339 169-412 limits assumed): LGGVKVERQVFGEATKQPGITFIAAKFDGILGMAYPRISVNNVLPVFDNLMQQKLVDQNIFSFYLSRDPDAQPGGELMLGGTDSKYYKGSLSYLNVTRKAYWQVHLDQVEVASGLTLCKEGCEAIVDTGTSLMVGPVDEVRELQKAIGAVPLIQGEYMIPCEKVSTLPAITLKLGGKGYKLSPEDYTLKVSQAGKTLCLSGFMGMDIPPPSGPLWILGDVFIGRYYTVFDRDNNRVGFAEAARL

[10] = test system: Mus musculus; assay: Reduction of amyloid beta-40 levels in C57BL/6 mouse brain at 50 mg/kg, po after 1.5 to 16 hrs by immunoassay relative to vehicle-treated control; format: functional, organism-based; settings: tested as the 2H-labelled form; in short: as §2
[11] = target: Cathepsin S (Homo sapiens) (UniProt P25774); assay: Inhibition of full length recombinant human cathepsin S up to 100 uM using Z-Leu-Arg-AMC as substrate after 30 mins by spectrophotometric method; settings: tested as the 2H-labelled form
Cathepsin S (Homo sapiens), sequence (P25774 115-331 limits assumed): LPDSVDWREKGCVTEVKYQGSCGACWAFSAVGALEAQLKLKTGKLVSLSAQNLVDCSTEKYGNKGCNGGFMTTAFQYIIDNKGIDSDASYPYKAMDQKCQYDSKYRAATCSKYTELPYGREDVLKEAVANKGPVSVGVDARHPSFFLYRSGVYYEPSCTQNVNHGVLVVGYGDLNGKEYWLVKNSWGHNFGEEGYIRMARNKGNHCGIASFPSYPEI

[12] = target: T2, Renin (Homo sapiens) (UniProt P00797); assay: Inhibition of full length recombinant human renin up to 100 uM using DABCYL-gamma-Abu-Ile-His-Pro-Phe-His-Leu-Val-Ile-His-Thr-EDANS as substrate after 60 mins by spectrophotometric method; settings: tested as the 2H-labelled form
T2 sequence (whole entry): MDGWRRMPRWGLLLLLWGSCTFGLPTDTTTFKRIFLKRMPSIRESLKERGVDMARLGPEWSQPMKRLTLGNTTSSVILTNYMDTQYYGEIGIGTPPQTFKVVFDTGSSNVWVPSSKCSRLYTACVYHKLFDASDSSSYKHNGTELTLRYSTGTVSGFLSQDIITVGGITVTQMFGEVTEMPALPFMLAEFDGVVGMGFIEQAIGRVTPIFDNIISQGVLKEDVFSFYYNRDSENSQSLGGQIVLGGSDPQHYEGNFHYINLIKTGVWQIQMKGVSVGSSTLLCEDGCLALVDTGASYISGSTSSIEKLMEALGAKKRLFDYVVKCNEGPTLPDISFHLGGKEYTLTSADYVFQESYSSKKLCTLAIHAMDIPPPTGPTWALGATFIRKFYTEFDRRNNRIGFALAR

[13] = test system: Mus musculus; assay: Reduction of amyloid beta-40 levels in C57BL/6 mouse plasma at 50 mg/kg, po after 1.5 to 16 hrs by immunoassay; format: functional, organism-based; settings: tested as the 2H-labelled form; in short: as §2
[14] = species: Sus scrofa; assay: Inhibition of pig pepsin up to 100 uM using MOCAc-Ala-Pro-Ala-Lys-Phe-Phe-Arg-Leu-Lys(Dnp)-NH2 as substrate after 60 mins by spectrophotometric method; settings: tested as the 2H-labelled form
[15] = test system: Mus musculus; assay: Reduction of amyloid beta-42 levels in C57BL/6 mouse brain at 50 mg/kg, po after 3 hrs by immunoassay relative to vehicle-treated control; format: functional; parameters: scale not given: the % may be the effect or the level left; in short: as §2
[16] = test system: Brain; assay: Fraction unbound in C57BL/6 mouse brain at 50 mg/kg, po after 3 hrs by LC-MS/MS analysis; format: ADME, organism-based; settings: in vivo
[17] = target: Voltage-gated inwardly rectifying potassium channel KCNH2 (Homo sapiens, UniProt Q12809); assay: Inhibition of human ERG
Voltage-gated inwardly rectifying potassium channel KCNH2, sequence (Q12809 whole entry): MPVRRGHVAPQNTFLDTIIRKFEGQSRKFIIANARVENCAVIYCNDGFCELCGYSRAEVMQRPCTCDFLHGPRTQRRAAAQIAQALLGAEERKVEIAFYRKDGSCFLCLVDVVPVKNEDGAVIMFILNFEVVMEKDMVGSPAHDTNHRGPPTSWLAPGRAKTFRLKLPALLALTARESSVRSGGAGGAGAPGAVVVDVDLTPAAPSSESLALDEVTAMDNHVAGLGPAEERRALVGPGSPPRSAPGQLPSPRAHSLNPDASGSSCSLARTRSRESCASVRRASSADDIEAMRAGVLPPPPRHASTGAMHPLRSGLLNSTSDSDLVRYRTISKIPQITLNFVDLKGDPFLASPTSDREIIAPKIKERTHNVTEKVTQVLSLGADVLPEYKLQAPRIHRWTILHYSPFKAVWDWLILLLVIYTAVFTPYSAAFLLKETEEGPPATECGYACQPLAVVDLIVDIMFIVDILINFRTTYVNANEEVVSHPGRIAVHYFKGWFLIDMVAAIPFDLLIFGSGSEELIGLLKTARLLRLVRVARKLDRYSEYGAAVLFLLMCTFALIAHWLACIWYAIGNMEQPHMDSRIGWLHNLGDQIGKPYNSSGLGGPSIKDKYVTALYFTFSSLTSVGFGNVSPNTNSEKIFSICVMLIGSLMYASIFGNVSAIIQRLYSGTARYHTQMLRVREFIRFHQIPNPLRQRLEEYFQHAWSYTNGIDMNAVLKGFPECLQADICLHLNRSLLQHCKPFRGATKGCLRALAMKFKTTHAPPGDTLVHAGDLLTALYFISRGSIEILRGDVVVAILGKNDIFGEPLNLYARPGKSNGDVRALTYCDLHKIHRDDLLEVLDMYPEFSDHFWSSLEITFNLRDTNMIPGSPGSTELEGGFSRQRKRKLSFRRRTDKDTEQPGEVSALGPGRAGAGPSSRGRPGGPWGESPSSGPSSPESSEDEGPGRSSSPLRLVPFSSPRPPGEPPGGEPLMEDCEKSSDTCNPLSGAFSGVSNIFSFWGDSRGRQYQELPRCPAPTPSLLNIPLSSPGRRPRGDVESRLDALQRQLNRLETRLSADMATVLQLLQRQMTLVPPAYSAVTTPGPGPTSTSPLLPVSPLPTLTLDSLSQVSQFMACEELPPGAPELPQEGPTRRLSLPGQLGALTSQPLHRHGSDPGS

[18] = target: T3, Beta-secretase 2 (Homo sapiens, UniProt Q9Y5Z0); assay: Inhibition of BACE2 in human MNT1 cells assessed as increase in M-beta accumulation at 10 uM after 24 hrs by Western blot method; format: cell-based
T3 sequence (Q9Y5Z0 whole entry): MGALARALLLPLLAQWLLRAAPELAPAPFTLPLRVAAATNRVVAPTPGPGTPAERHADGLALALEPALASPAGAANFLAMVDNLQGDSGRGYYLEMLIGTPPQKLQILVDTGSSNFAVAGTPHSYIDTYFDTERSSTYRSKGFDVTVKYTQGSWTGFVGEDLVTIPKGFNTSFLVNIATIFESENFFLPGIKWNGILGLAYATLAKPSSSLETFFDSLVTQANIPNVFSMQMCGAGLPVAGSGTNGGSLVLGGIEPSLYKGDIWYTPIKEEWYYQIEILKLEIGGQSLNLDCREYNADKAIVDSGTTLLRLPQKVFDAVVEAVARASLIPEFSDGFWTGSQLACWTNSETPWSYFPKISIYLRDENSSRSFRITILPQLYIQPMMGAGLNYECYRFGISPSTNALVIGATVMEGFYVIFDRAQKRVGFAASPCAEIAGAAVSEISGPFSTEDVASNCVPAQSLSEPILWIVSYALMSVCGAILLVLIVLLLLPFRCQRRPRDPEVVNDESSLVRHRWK
In short: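 Human melanocyte MNT1 cells incubated with a range of inhibitor concentrations or vehicle (0.1% DMSO). Cells then processed to detect parent PMEL (P1) and the proteolytically cleaved Mβ fragment. Mβ fragment accumulation serves as the read-out of BACE2 inhibition.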

[19] = target: hERG (KCNH2) (Homo sapiens, UniProt Q12809); assay: Inhibition of human ERG at 11.1 uM relative to control
hERG (KCNH2), sequence (Q12809 whole entry, the tested form may be a part): as the sequence (Q12809 whole entry) above

[20] = target: T3, Beta-secretase 2; assay: Inhibition of human BACE2 (1 to 473 residues) using CEVNLDAEFK as substrate preincubated for 10 mins followed by substrate addition measured after 6.5 hrs by TR-FRET assay; in short: as §1
[21] = target: T3, Beta-secretase 2; assay: Inhibition of BACE2 in human MNT1 cells assessed as increase in M-beta accumulation at 10 nM after 24 hrs by Western blot method; format: cell-based; settings: 0.01 µM
In short: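 Human melanocyte MNT1 cells incubated with a range of inhibitor concentrations or vehicle (0.1% DMSO), then processed to detect parent PMEL (P1) and the proteolytically cleaved Mβ fragment. Mβ accumulation serves as the read-out of BACE2 inhibition.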

Structure (SMILES): CO[C@H]1CC[C@]2(CC1)Cc1ccc(-c3cc(Cl)cc(C#N)c3)cc1[C@@]21COC(N)=N1
- CLH [1]: 11.6 µL/min/10^6 cells
- permeability [2]: Impermeable
- CLH [3]: 11.1 µL/min/mg
- Kp uu at 2 h [4]: 0.21

Structure (SMILES): [2H]C1([2H])OC(N)=N[C@]12c1cc(-c3cc(C#N)cc(OC)c3)ccc1C[C@]21CC[C@@H](OC)CC1
- Kp uu at 2 h [5]: 0.27
- CLH [1]: 25.1 µL/min/10^6 cells
- CLH [3]: 15.7 µL/min/mg

Structure (SMILES): CO[C@H]1CC[C@@]2(Cc3ccc(-c4cncnc4)cc3[C@@]23COC(N)=N3)C[C@@H]1C
- Activity [8]: inactive
- inhibition [9]: inactive
- Activity [10]: inactive
- inhibition [11]: inactive
- inhibition [12]: inactive
- Activity [13]: Active
- inhibition [14]: inactive

Structure (SMILES): [2H]C1([2H])OC(N)=N[C@]12c1cc(-c3cncnc3)ccc1C[C@@]21CC[C@H](OC)[C@@H](C)C1
- Activity [15]: 30%
- Drug uptake(free) [16]: 50 nM
- CLH [1]: 66 µL/min/10^6 cells
- IC50 [17]: > 33 µM
- CLH [3]: 47 µL/min/mg
- inhibition (INH) [18]: Active

Structure (SMILES): COc1cc(C#N)cc(-c2ccc3c(c2)[C@@]2(COC(N)=N2)[C@]2(CC[C@H](OC)CC2)C3)c1
- CLH [1]: 23.9 µL/min/10^6 cells
- CLH [3]: 13.9 µL/min/mg
- Kp uu at 2 h [4]: 0.07

Structure (SMILES): [2H]C1([2H])OC(N)=N[C@]12c1cc(-c3cncnc3)ccc1C[C@]21CC[C@@H](OC)[C@H](C)C1
- CLH [1]: 82 µL/min/10^6 cells
- IC50 [17]: > 33 µM
- CLH [3]: 52.4 µL/min/mg

Structure (SMILES): NC1=N[C@@](c2cccc(-c3cncnc3)c2)(c2ccnc(C(F)F)c2)c2cccc(F)c21 [AZD-3839]
- IC50 [20]: 0.0009 µM
- inhibition (INH) [21]: Active

Second part, led by results:

- CLH [1]: 137 µL/min/10^6 cells
- CLH [3]: 187 µL/min/mg
Structure (SMILES): [2H]C1([2H])OC(N)=N[C@]12c1cc(-c3cncnc3)ccc1C[C@@]21C[C@@H](C)[C@H](OC)[C@@H](C)C1 (racemic)

- Ki [6]: 0.43 µM
- IC50 [7]: 0.007 µM
Structure (SMILES): [2H]C1([2H])OC(N)=N[C@]12c1cc(-c3cccnc3)ccc1C[C@]21CC[C@@H](OC)CC1

- CLH [1]: 138 µL/min/10^6 cells
- CLH [3]: 149 µL/min/mg
Structure (SMILES): [2H]C1([2H])OC(N)=N[C@]12c1cc(-c3cncnc3)ccc1C[C@]21CC[C@@H](OC)[C@H](CC)C1
- inhibition at 11.1 µM [19]: 15%

- Ki [6]: 0.134 µM
- IC50 [7]: 0.007 µM
Structure (SMILES): [2H]C1([2H])OC(N)=N[C@]12c1cc(-c3cncnc3)ccc1C[C@]21CC[C@@H](OC)CC1

- CLH [1]: 158 µL/min/10^6 cells
- CLH [3]: 153 µL/min/mg
Structure (SMILES): [2H]C1([2H])OC(N)=N[C@]12c1cc(-c3cncnc3)ccc1C[C@@]21CC[C@H](OC)[C@@H](CC)C1
- inhibition at 11.1 µM [19]: 29%

- Kp uu at 2 h [5]: 0.68
- CLH [1]: 8.7 µL/min/10^6 cells
- CLH [3]: 11.5 µL/min/mg
Structure (SMILES): [2H]C1([2H])OC(N)=N[C@]12c1cc(-c3cc(Cl)cc(C#N)c3)ccc1C[C@]21CC[C@@H](OC)CC1
